# From PubChem BioAssay AID588487 (The Scripps Research Institute Molecular Screening Center, 2011)
# Activity calls are given as the source filed them.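 How the source made its calls: active means inhibition of at least 50% against any of four protein arginine deiminase enzymes; inactive means the rest.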
# Experiments:
# Experiment in all cases: PAD isozyme probe labeling blockade – biochemical, fluorescence, gel-based ABPP, HTS hits, orthogonal assay for PAD4 inhibitor project, late-stage follow-up (AID 588487)
# [1] = molecular target: Protein-arginine deiminase type-4 (Homo sapiens) (UniProt Q9UM07); conditions: recombinant PAD1-4, gel-based ABPP, RFA probe fluorescence; PAD4; at 10 µM; hits give high values
# Chain of Protein-arginine deiminase type-4 (Homo sapiens) (Q9UM07 whole entry, looked up): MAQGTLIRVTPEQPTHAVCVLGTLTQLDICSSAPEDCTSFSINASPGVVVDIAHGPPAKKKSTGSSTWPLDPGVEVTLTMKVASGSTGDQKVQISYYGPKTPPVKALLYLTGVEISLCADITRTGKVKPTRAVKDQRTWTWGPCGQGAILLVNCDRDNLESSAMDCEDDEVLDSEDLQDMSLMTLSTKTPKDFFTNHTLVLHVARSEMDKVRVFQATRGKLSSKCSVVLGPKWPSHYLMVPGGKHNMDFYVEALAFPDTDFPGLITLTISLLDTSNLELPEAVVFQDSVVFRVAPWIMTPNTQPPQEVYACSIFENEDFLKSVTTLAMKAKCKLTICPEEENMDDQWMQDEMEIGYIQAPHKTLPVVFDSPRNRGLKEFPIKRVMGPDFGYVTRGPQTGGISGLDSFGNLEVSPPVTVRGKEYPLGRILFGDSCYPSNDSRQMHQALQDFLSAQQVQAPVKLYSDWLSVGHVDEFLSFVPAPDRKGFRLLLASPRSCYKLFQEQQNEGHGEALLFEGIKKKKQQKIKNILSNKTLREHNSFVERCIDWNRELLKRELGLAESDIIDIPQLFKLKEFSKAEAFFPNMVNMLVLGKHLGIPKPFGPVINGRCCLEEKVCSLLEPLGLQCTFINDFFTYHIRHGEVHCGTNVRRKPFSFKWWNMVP
# Outline: (§1)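 System – recombinant PAD1, PAD2, PAD3 or PAD4 · Input – PAD enzyme 10 µM · Probe or stimulus – RFA fluorescent probe at 1 µM · Dosing – single compound dose of 10 µM, DMSO vehicle · Times – 15 min compound pre-incubation plus 30 min probe step, 37 °C · Signal – SDS-PAGE gel fluorescence, band integrated optical density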
# [2] = molecular target: Protein-arginine deiminase type-3 (Homo sapiens) (UniProt Q9ULW8); conditions: recombinant PAD1-4, gel-based ABPP, RFA probe fluorescence; PAD3; at 10 µM; hits give high values
# Chain of Protein-arginine deiminase type-3 (Homo sapiens) (Q9ULW8 whole entry, looked up): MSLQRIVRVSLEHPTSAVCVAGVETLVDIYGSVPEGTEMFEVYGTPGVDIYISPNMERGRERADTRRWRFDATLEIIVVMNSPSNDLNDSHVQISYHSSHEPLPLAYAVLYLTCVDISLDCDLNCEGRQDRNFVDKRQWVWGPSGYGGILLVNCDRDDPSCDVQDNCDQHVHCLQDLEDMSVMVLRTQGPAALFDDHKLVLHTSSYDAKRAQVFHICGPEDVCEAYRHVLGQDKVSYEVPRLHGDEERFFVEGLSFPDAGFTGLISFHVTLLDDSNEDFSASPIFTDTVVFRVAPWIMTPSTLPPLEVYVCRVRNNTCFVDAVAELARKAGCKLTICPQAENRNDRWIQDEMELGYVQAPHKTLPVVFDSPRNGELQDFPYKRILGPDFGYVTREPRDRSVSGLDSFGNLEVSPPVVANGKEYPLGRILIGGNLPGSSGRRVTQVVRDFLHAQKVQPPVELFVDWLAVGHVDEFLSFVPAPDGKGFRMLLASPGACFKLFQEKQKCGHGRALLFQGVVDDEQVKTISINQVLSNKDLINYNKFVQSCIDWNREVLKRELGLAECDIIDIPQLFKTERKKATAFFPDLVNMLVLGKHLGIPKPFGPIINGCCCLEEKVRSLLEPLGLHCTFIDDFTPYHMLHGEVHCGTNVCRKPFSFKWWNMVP
# Outline: as §1
# [3] = molecular target: Protein-arginine deiminase type-2 (Homo sapiens) (UniProt Q9Y2J8); conditions: recombinant PAD1-4, gel-based ABPP, RFA probe fluorescence; PAD2; at 10 µM; hits give high values
# Chain of Protein-arginine deiminase type-2 (Homo sapiens) (Q9Y2J8 whole entry, looked up): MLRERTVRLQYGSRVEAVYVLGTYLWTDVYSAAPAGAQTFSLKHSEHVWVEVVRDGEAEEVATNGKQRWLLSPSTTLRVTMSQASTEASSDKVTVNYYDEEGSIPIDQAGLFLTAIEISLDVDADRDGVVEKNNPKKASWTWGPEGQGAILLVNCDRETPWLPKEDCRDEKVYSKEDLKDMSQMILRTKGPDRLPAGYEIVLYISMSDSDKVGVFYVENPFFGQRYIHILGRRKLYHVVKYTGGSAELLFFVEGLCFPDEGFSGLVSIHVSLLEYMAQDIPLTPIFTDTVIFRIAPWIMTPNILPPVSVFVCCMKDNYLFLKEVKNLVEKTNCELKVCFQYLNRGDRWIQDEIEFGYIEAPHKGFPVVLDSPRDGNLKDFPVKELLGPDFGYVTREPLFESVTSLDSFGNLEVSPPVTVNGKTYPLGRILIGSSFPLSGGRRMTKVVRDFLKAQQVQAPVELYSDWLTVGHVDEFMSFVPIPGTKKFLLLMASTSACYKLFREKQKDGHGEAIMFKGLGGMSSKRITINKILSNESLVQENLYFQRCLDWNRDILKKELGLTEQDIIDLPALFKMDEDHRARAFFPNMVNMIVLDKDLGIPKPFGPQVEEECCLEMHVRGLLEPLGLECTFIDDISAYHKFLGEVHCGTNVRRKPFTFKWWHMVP
# Outline: as §1
# [4] = molecular target: Protein-arginine deiminase type-1 (Homo sapiens) (UniProt Q9ULC6); conditions: recombinant PAD1-4, gel-based ABPP, RFA probe fluorescence; PAD1; at 10 µM; hits give high values
# Chain of Protein-arginine deiminase type-1 (Homo sapiens) (Q9ULC6 whole entry, looked up): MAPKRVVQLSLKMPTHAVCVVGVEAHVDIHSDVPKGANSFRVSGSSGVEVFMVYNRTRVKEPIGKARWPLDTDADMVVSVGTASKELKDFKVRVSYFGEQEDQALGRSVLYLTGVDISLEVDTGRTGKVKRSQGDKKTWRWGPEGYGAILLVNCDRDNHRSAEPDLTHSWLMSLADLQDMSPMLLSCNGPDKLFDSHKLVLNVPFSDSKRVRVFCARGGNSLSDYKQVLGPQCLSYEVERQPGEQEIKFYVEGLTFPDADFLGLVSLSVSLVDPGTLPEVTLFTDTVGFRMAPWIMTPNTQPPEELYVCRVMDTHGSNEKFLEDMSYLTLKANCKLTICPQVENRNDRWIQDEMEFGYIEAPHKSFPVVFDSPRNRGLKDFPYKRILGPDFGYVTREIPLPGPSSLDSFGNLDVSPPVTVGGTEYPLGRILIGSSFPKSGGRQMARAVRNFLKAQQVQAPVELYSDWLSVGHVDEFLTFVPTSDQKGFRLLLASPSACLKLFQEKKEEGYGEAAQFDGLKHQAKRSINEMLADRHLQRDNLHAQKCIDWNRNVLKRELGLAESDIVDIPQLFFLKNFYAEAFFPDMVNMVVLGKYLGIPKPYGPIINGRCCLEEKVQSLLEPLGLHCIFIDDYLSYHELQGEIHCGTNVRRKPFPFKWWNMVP
# Outline: as §1
SMILES,inhibition [1],inhibition [2],inhibition [3],inhibition [4]
O=C(O)c1[nH]c2ccccc2c1-c1ccccc1,40% (inactive),10% (inactive),14% (inactive),17% (inactive)
Cc1cc(-c2nnc(SCC(=O)Nc3ccc(F)c(F)c3)n2N)n[nH]1,51%,-20% (inactive),62%,43% (inactive)
Cc1cc(C)c(C)c(S(=O)(=O)N2CCC(C(=O)N3CCCC3)CC2)c1C,39% (inactive),22% (inactive),-43% (inactive),-32% (inactive)
O=C(NCC1CCCO1)c1cc2c([nH]c3ccccc32)c(-c2ccc(F)cc2)n1 (stereo unspecified),78%,-27% (inactive),13% (inactive),36% (inactive)
Cc1ccc(C2CC(=O)Oc3cc(O)ccc32)cc1 (stereo unspecified),-30% (inactive),43% (inactive),-2% (inactive),40% (inactive)
Cc1ccc(CNC(=O)c2ccc(C)c(S(=O)(=O)N3CCCCC3)c2)cc1,19% (inactive),31% (inactive),67%,21% (inactive)
COc1ccc(-c2noc3c2-c2nc(-c4ccc(Br)cc4)sc2CC3)cc1,47% (inactive),-23% (inactive),32% (inactive),33% (inactive)
COc1cc(NC2c3ccccc3C(=O)N2Cc2ccccc2Cl)cc(OC)c1 (stereo unspecified),18% (inactive),-3% (inactive),17% (inactive),38% (inactive)
Cc1ccc(-c2nc3sc(C#N)c(N)n3c(=O)c2C#N)cc1,38% (inactive),31% (inactive),16% (inactive),32% (inactive)
COc1ccc(-c2cc(=O)[nH][nH]2)cc1,35% (inactive),32% (inactive),53%,58%
O=C(O)c1ccc(S(=O)(=O)c2ccc3c(c2)C(=O)N(c2ccc(O)cc2)C3=O)cc1,-3% (inactive),34% (inactive),32% (inactive),18% (inactive)
COc1ccc(OC)c(C2C(C#N)=C(N)Oc3c2c(C)nn3-c2ccc(C)cc2)c1 (stereo unspecified),31% (inactive),-37% (inactive),18% (inactive),22% (inactive)
CCC(=O)Oc1ccc(C(=O)Nc2cccc(C(=O)NC(C)(C)C)c2)cc1,4% (inactive),40% (inactive),29% (inactive),34% (inactive)
O=[N+]([O-])c1ccc2nc(-c3ccccc3)n(OCc3ccc(Cl)cc3)c2c1,-3% (inactive),36% (inactive),36% (inactive),3% (inactive)
COc1ccc(/C=N/Nc2nncn2N)cc1Br,55%,-24% (inactive),44% (inactive),30% (inactive)
Cn1c(N)c(C(=O)COC(=O)COc2ccc(Br)cc2)c(=O)n(C)c1=O,20% (inactive),19% (inactive),51%,16% (inactive)
CC(=O)Nc1c2c3c(cccc3n(C)c1=O)C(=O)c1ccccc1-2,28% (inactive),32% (inactive),37% (inactive),-5% (inactive)

# The next lines start with the values.
inhibition [1],inhibition [2],inhibition [3],inhibition [4],SMILES
-23% (inactive),29% (inactive),21% (inactive),53%,N#CCCN(C(=O)Cn1nc(C(=O)O)c2ccccc2c1=O)c1ccccc1
-7% (inactive),39% (inactive),19% (inactive),58%,CC(=O)N(Cc1cc(=O)[nH]c2ccccc12)c1cccc(C)c1
32% (inactive),3% (inactive),29% (inactive),47% (inactive),N#CCCn1[nH]c(-c2ccccc2)cc1=O
41% (inactive),-58% (inactive),61%,33% (inactive),CN(C)CCCNc1cn[nH]c(=O)c1Cl
-38% (inactive),24% (inactive),24% (inactive),43% (inactive),CCN(Cc1ccc2c(c1)OCCO2)C(=O)CSc1nc(C)nc2sc(C)c(C)c12
93%,6% (inactive),63%,-20% (inactive),CCN(CC)S(=O)(=O)c1ccc(N=NC2=C(O)CCCC2=O)cc1
66%,-7% (inactive),35% (inactive),46% (inactive),Cc1c(NC(=O)CSc2nccn2C)c(=O)n(-c2ccccc2)n1C
24% (inactive),35% (inactive),46% (inactive),11% (inactive),CN(C)C(CNC(=O)c1cc2ccccc2o1)c1ccco1 (stereo unspecified)
10% (inactive),-12% (inactive),18% (inactive),30% (inactive),COc1ccc(-c2nc(C(=O)NCCCN3CCOCC3)cc3c2[nH]c2ccccc23)cc1OC
20% (inactive),46% (inactive),62%,37% (inactive),CCOc1nc(Nc2ccc(OC)cc2OC)nc(OCC)n1
61%,26% (inactive),22% (inactive),15% (inactive),COc1cccc(NC(=O)C2c3cc(OC)c(OC)cc3C(=O)N(C)C2c2cccnc2)c1 (stereo unspecified)
80%,-19% (inactive),25% (inactive),0% (inactive),Cn1c(=O)c2c(ncn2CC(=O)Nc2nc(-c3ccccc3Cl)cs2)n(C)c1=O
55%,49% (inactive),21% (inactive),13% (inactive),COc1ccc(C2C(C#N)=C(N)N(N(C)C)C3=C2C(=O)CCC3)cc1 (stereo unspecified)
12% (inactive),57%,29% (inactive),2% (inactive),Cc1nn(-c2ccccc2)c(C)c1NC(=O)COc1ccc(Cl)cc1Cl
33% (inactive),23% (inactive),35% (inactive),-15% (inactive),COc1ccc(CCNC(=O)c2c[nH]c3ccc(F)cc3c2=O)cc1OC
40% (inactive),33% (inactive),40% (inactive),9% (inactive),CCN(CC)S(=O)(=O)c1ccc(C)c(NS(=O)(=O)c2cc(/C=C/C(=O)O)cc(OC)c2OC)c1
31% (inactive),11% (inactive),26% (inactive),-8% (inactive),CCOc1ccccc1C(=O)NCC(=O)NCCCc1ccccc1
